These results are taken from ChEMBL document CHEMBL3045671, “Non-imidazole histamine H3 ligands: part V. synthesis and preliminary pharmacological investigation of 1-[2-thiazol-4-yl- and 1-[2-thiazol-5-yl-(2-aminoethyl)]-4-n-propylpiperazine derivatives” (Med Chem Res, 2013).

The Ki is the dissociation constant of the complex between target and ligand, obtained from inhibition or displacement. A high value points to lower affinity.

Histamine H3 receptor (Cavia porcellus, UniProt Q9JI35), sequence (Q9JI35 whole entry): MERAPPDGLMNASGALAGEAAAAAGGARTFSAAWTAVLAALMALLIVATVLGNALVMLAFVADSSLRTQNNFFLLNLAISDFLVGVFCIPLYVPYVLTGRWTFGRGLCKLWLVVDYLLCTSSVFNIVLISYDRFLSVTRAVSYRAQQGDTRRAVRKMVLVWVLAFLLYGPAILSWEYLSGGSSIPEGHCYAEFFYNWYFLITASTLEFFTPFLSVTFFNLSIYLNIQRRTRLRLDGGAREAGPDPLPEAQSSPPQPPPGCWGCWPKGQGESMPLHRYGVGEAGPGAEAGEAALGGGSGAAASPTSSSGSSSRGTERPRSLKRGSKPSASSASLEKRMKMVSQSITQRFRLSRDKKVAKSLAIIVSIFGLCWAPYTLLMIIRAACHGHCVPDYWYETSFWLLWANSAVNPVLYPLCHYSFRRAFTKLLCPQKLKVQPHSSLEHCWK
Histamine H3 receptor (Rattus norvegicus, UniProt Q9QYN8), sequence (Q9QYN8 whole entry): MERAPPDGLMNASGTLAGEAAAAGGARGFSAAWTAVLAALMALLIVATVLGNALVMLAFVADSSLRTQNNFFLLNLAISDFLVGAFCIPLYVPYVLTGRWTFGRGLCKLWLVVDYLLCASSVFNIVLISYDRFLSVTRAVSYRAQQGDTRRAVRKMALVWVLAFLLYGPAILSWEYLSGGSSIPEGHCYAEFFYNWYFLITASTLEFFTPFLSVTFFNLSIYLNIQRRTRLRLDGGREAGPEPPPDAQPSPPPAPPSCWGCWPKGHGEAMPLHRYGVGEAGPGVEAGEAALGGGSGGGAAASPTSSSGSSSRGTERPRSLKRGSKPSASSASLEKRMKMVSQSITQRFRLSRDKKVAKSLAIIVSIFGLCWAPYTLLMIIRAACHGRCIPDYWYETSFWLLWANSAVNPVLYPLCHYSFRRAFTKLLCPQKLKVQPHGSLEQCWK

One assay concerns the target Histamine H3 receptor (Rattus norvegicus, UniProt Q9QYN8). Put plainly: Binding affinity to Rattus norvegicus (rat) H3 receptor.
Details: not given
With `O=C(c1ccc(OCCCN2CCCCC2)cc1)C1CC1`, the Ki was determined as 4 nM. That is a single-digit nanomolar value.

Another assay has as its target Histamine H3 receptor (Cavia porcellus, UniProt Q9JI35). Put plainly: Antagonist activity at H3 receptor in Cavia porcellus (guinea pig) jejunum assessed as inhibition of electrically evoked muscle contraction. Particulars: read-out: pA2 (converted). In outline:
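Segments under 1.0 g tension, isotonic recording; 1 h equilibration with washes every 10 min. Field-stimulated maximally (15–20 V) at 0.1 Hz, 0.5 ms rectangular pulses. After 30 min stimulation, cumulative (R)-α-methylhistamine curves (half-log steps) run with pyrilamine 1 × 10⁻⁵ mol/L in bath. The curve was repeated 20 min after the test compound was added, with pyrilamine given beforehand.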
On to `CCCN1CCN(c2nc(CCN(C)C(=O)c3ccccc3)cs2)CC1`, for which the Kb was 2240 nM.
The same measure, in the same setting: as for `CCCN(C)CCc1csc(N2CCN(CCC)CC2)n1`, the figure is 120 nM; as for `CCCN1CCN(c2ncc(CCN(C)CCc3ccccc3)s2)CC1`, 24.5 nM; as for `CCCN1CCN(c2ncc(CCN(C)C(=O)c3ccc(C)cc3)s2)CC1`, 24.5 nM.
The same measure, in the same setting: as for `CCCN1CCN(c2nc(CCN(C)C(=O)c3ccc([N+](=O)[O-])cc3)cs2)CC1`, the figure is 933 nM; as for `CCCN1CCN(c2nc(CCN(C)CCCCCc3ccccc3)cs2)CC1`, 204 nM; as for `CCCN1CCN(c2ncc(CCN(C)C(=O)c3ccccc3)s2)CC1`, 35.5 nM.
Still for that read-out and setting: with `CCCN1CCN(c2nc(CCN(C)C)cs2)CC1` the figure was 174 nM; with `CCCN1CCN(c2nc(CCN(C)CCc3ccccc3)cs2)CC1`, 155 nM; with `CCCN1CCN(c2nc(CCN(C)CCCCc3ccccc3)cs2)CC1`, 191 nM.
For `CCCN1CCN(c2ncc(CCN(C)C(=O)c3ccc([N+](=O)[O-])cc3)s2)CC1`, the Kb is 17.4 nM.
Same read-out and setting: with `CCCN1CCN(c2nc(CCN(C)CCCc3ccccc3)cs2)CC1` the figure was 245 nM; with `CCCN1CCN(c2nc(CCN(C)C(=O)c3ccc(C)cc3)cs2)CC1`, 1580 nM; with `CCCN1CCN(c2nc(CCN(C)Cc3ccccc3)cs2)CC1`, 75.9 nM.
Still for that read-out and setting: with `CCCN1CCN(c2ncc(CCN(C)C(=O)c3ccc(Cl)cc3)s2)CC1` the figure was 18.6 nM; with `CCCN1CCN(c2nc(CCN(C)C(=O)c3ccc(Cl)cc3)cs2)CC1`, 589 nM.
